Assay [1] deals with Human immunodeficiency virus 1. The experiment in a line: Protection of MT-4 lymphocytes by the compound against HIV-1 infectivity in vitro at a concentration of 0.032 ug/mL ([…] uM/mL). It is filed as functional. A digest of the protocol:
(§1)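 Virus (HIV-1 Molt IIIB, ~2 × 10^4 TCID50) preincubated with compound 1 h at 37 °C, 5% CO2. Then added to MT-4 cells (5 × 10^5 cells/well) and cultured at 37 °C. Trypan blue viability counts taken on days 4 and 7, triplicate at each concentration. Controls were infected and uninfected cells. Reported as % viable (surviving) MT-4 cells.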

The subject of assay [2] is Human immunodeficiency virus 1. Put plainly: Protection of MT-4 lymphocytes by the compound against HIV-1 infectivity in vitro at a concentration of 0.016 ug/mL (0.00006 uM/mL). It is filed as functional. The gist of the method: as §1
The subject of assay [3] is Human immunodeficiency virus 1. Put plainly: microbe, parasite or virus in culture.
For assay [4], the system named is Human immunodeficiency virus 1. Put plainly: Protection of MT-4 lymphocytes by the compound against HIV-1 infectivity in vitro at a concentration of 0.008 ug/mL (0.00003 uM/mL). It is filed as functional. The gist of the method: as §1
For assay [5], the system named is MT4. Put plainly: Cytotoxic effect in cultured MT-4 lymphocytes at a concentration of 2 ug/mL (0.0080 uM/mL). It is filed as functional, Homo sapiens. A digest of the protocol:
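MT-4 cells at 5 × 10^4 cells/well, 1 mL total, cultured with compound diluted in RPMI 1640 with 10% FBS, 10 mM HEPES, penicillin/streptomycin and 2 mM glutamine, at 37 °C under 5% CO2. Viability was scored by trypan blue exclusion on days 4 and 7, in triplicate, as % viable cells.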

In assay [6] the test system is MCF7. The experiment in a line: […] breast tumor cell proliferation inhibition by the compound in vitro at a concentration 70 of uM. It is filed as functional, Homo sapiens. A digest of the protocol:
(§2)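 Tumor cells grown in RPMI-1640 in 1% agar with 5% fetal bovine serum, exposed to set compound concentrations for 1 week. Viability scored against a control given distilled water in place of drug. 5-fluorouracil served as reference cytotoxic drug. Reported as concentration-dependent cell survival.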

In assay [7] the test system is MCF7. The experiment in a line: […] breast tumor cell proliferation inhibition by the compound in vitro at a concentration 7.0 of uM. It is filed as functional, Homo sapiens. A digest of the protocol: as §2
The subject of assay [8] is MCF7. Put plainly: […] breast tumor cell proliferation inhibition by the compound in vitro at a concentration of 0.7 uM. It is filed as functional, Homo sapiens. The gist of the method:
as §2

Assay [9] is described as follows: Calu3 lung tumor cell proliferation inhibition by the compound in vitro at a concentration of 0.7 uM. It is filed as functional, Homo sapiens. A digest of the protocol:
as §2

In assay [10] the test system is COLO 320DM. The experiment in a line: COLO 320DM colon tumor cell proliferation inhibition by the compound in vitro at a concentration of 0.7 uM. It is filed as functional, Homo sapiens. The gist of the method: as §2
The test system of assay [11] is COLO 320DM. The experiment in a line: COLO 320DM colon tumor cell proliferation inhibition by the compound in vitro at a concentration of 7.0 uM. It is filed as functional, Homo sapiens. The gist of the method:
as §2

A short description of assay [12]: Calu3 lung tumor cell proliferation inhibition by the compound in vitro at a concentration of 70 uM. It is filed as functional, Homo sapiens. The gist of the method:
as §2

Assay [13] is described as follows: Calu3 lung tumor cell proliferation inhibition by the compound in vitro at a concentration of 7.0 uM. It is filed as functional, Homo sapiens. A digest of the protocol:
as §2

The subject of assay [14] is COLO 320DM. The experiment in a line: COLO 320DM colon tumor cell proliferation inhibition by the compound in vitro at a concentration of 70 uM. It is filed as functional, Homo sapiens. The gist of the method:
as §2

We go through three compounds from ChEMBL document CHEMBL1125493, “HIV-1 neutralization and tumor cell proliferation inhibition in vitro by simplified analogues of pyrido[4,3,2-mn]thiazolo[5,4-b]acridine marine alkaloids” (J Med Chem, 1992).

The structures appear in SMILES notation.

As for `Cc1cn([C@H]2C[C@H](N=[N+]=[N-])[C@@H](CO)O2)c(=O)[nH]c1=O` [ZIDOVUDINE], the results for the Survival in assay [1], in [2] and in [4] were 78.3%, 79.4% and 74.3%, respectively. In [3], this compound had a concentration for a half-maximal effect (EC50) of 4 nM.

For the compound `Cc1nc2cc3nc4ccccc4cc3cc2s1.Cl`, the Viability in [5] is reported as 85%.

On to `O=c1[nH]cc(F)c(=O)[nH]1` [FLUOROURACIL], for which the Viability in [6] is recorded as 5%; in [7] it was 10%; in [8], 29%; in assay [9], 80%; in assay [10] it was 79%; in [11], 5%. For the same compound, the Viability was determined as 17% in assay [12], 32% in [13] and 2% in assay [14].
